These results are taken from ChEMBL document CHEMBL4346740, “Development of novel lithocholic acid derivatives as vitamin D receptor agonists” (Bioorg Med Chem, 2019).

Activity calls are given as the source filed them. The calls are words filed in the database; no cut-off is given here.

The target in experiment [1] is T1, Vitamin D3 receptor (Homo sapiens) (UniProt P11473).
T1 sequence (whole entry): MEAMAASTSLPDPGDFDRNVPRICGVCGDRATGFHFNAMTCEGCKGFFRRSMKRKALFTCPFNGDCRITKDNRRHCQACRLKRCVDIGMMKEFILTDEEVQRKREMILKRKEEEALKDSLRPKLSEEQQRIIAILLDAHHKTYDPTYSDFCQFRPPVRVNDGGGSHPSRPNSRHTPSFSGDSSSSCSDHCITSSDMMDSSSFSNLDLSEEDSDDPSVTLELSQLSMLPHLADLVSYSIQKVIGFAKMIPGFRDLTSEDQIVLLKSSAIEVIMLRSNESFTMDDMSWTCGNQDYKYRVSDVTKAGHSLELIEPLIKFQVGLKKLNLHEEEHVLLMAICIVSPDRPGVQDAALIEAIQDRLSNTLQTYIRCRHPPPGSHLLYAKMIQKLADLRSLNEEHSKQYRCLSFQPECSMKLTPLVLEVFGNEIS
The experiment can be described thus: Transactivation of human VDR expressed in COS-7 cells transfected with mouse osteopontin VDRE at >1 uM measured after 24 hrs by luciferase based reporter gene assay. The format is cell-based. A digest of the protocol: (§1)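 COS-7 cells in DMEM with 5% FCS, lipofected at 24 h with SPPx3-TK-LUC (three mouse osteopontin VDRE copies), pCMX-hVDR and pRL-CMV. After 4 h, switched to DMEM with 1% FCS. Next day, compound, 1α,25(OH)2D3 or ethanol vehicle added for 24 h. Lysate luciferase normalized to sea pansy internal control; triplicate.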
(Reporter assays use an easily measured gene product as a stand-in for the process of interest.)

Experiment [2] addresses T1, Vitamin D3 receptor (Homo sapiens). The experiment can be described thus: Transactivation of VDR in human […] cell assessed as cell differentiation at 10^-7 to 10^-5 M measured after 4 days by NBT dye-based assay. A digest of the protocol:
(§2)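 HL-60 cells grown in RPMI-1640 with 5% FBS, diluted to 8.0 × 10^4 cells/mL. Compound added from ethanol solution; ethanol-only control; 1α,25(OH)2D3 run alongside each time. Incubated 4 days at 37 °C, 5% CO2. Cells then exposed 20 min at 37 °C to 0.2% NBT with TPA (200 ng/mL) in PBS. Formazan-positive percentage scored in at least 200 cells.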

The target is the same in experiment [3]. The experiment can be described thus: Transactivation of VDR in human […] cell assessed as cell differentiation at 10^-5 M measured after 4 days by NBT dye-based assay. In a few lines: as §2
For experiment [4] the target is unchanged. Kind of experiment: Transactivation of human VDR expressed in COS-7 cells transfected with mouse […] for 24 hrs by luciferase based reporter gene assay. Format: cell-based. In a few lines:
as §1

For experiment [5], the target named is T2, Vitamin D3 receptor (Bos taurus) (UniProt Q28037).
T2 sequence (whole entry): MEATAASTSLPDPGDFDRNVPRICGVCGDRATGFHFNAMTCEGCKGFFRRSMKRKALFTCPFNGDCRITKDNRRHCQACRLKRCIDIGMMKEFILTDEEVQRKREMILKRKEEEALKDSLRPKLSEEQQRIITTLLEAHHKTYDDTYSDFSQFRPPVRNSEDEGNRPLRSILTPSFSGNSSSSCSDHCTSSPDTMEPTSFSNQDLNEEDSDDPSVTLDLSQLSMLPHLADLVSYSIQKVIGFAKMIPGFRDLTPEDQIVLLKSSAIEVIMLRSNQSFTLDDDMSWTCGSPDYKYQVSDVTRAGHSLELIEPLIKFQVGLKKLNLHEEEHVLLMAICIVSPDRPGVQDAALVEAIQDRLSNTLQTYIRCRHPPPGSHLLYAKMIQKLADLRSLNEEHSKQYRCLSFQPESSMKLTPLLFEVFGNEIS
Kind of experiment: Displacement of [3H]1alpha,25(OH)2D3 from bovine thymus VDR incubated for 19 hrs by radioactivity based competitive binding assay. In a few lines:
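Bovine thymus VDR in 0.05 M phosphate buffer (pH 7.4) with 0.3 M KCl and 5 mM DTT. Incubated 19 h at 4 °C with 0.072 nM [3H]1α,25(OH)2D3 plus graded amounts of analog or vehicle. Bound and free ligand separated on dextran-coated charcoal (20 min, 4 °C), then centrifuged at 1000g. Supernatant radioactivity counted; run in duplicate.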
A general note: Loss of bound radioactivity is the signal in a displacement assay; it reports binding, not function.

`C[C@H](CCC(=O)O)[C@H]1CC[C@H]2[C@@H]3CC[C@@H]4C[C@H](OC(=O)C(F)(F)F)CC[C@]4(C)[C@H]3CC[C@]12C`: in experiment [1], the result was Active. For the same compound, in experiment [2], the result was inactive.
Take `CC(=O)O[C@@H]1CC[C@@]2(C)[C@H](CC[C@@H]3[C@@H]2CC[C@]2(C)[C@@H]([C@H](C)CCC(=O)O)CC[C@@H]32)C1`: the outcome in experiment [3] and in experiment [4] was Active.
On to `C[C@H](CCC(=O)O)[C@H]1CC[C@H]2[C@@H]3CC[C@@H]4C[C@H](OS(C)(=O)=O)CC[C@]4(C)[C@H]3CC[C@]12C`, for which the outcome in experiment [5] and in experiment [4] was Active.
Regarding `C[C@H](CCC(=O)O)[C@H]1CC[C@H]2[C@@H]3CC[C@@H]4C[C@H](OC(=O)c5ccccc5)CC[C@]4(C)[C@H]3CC[C@]12C`, the result in experiment [2] was inactive.
On to `COC(=O)O[C@@H]1CC[C@@]2(C)[C@H](CC[C@@H]3[C@@H]2CC[C@]2(C)[C@@H]([C@H](C)CCC(=O)O)CC[C@@H]32)C1`, for which the outcome in experiment [2] was inactive.
The same measure, in the same setting: to `C[C@H](CCC(=O)O)[C@H]1CC[C@H]2[C@@H]3CC[C@@H]4C[C@H](NS(C)(=O)=O)CC[C@]4(C)[C@H]3CC[C@]12C` belongs “Active”.
